The results in this text go back to PubChem BioAssay.

A number with no mark means an inactive call.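 Rule for the calls: active = growth inhibition above a set limit, 3 SD over mean compound inhibition, in both replicates (cut at about 43% in these data); inconclusive = above the limit in only one replicate; inactive = at or below the limit in both replicates.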

The nature of this experiment: Restrictive medium S. cerevisiae growth inhibition, OD615, pilot screen of yeast lifespan reduction project, restrictive growth control (AID 706).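 Note: modified DeaD lifespan yeast strain shifted to restrictive glucose medium.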 The note with it: OD615, 48 h, at 10 µM, hits give high values. In a few lines: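 Assay system: engineered S. cerevisiae DeaD strain; Buffer or medium: CSMM-D glucose medium; Dosing: 10 µM compound, 0.25% DMSO; Times: cell pre-growth 4 h, compound exposure 48 h, 30 °C; Detection: absorbance (optical density) measured at 615 nm.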
Turning to `Cc1ncc(CO)c2cc(S(=O)(=O)c3ccc(F)cc3)c(=O)oc12`, the growth inhibition is -4.46%.

For the compound `CCC(SCC(=O)OC)C(=O)Nc1nnc(C(C)C)s1` (configuration not stated), the growth inhibition is 8.39%.

Turning to `C=CCOC(=O)C1=C(C)NC(C)=C(C(=O)OCC=C)C1c1ccc(O)cc1`, the growth inhibition is -8.46%.

With `CC(=O)c1ccc(OCC(O)CN2CCOCC2)cc1` (configuration not stated), the growth inhibition is 10.1%.

In the case of `CCOc1cc(-c2nc(-c3ccncc3)no2)cc(OCC)c1OCC`, the growth inhibition was -6.19%.

In the case of `O=C1CC(c2cccs2)CC(O)=C1C=NCCN1CCNCC1` (configuration not stated), the growth inhibition was -6.3%.

Take `OC(COc1ccc2ccccc2c1)CN1CCN(c2ccc(F)cc2)CC1` (configuration not stated): the growth inhibition was -5.26%.

Turning to `O=C(Nc1ccc(SC(F)F)cc1)C1=COCCO1`, the growth inhibition is 10.5%.

On to `COc1ccc(NS(=O)(=O)c2ccc3c(c2)oc(=O)n3C)c(OC)c1`, for which the growth inhibition is -28.2%.

With `COc1ccccc1C1CC(=O)NC(SCC(=O)Nc2ccccc2)=C1C#N` (configuration not stated), the growth inhibition is -11.8%.

Consider `CC(=O)Nc1ccccc1NC(=O)C(F)(F)F`, for which the growth inhibition was -5%.

For `CCOC(=O)C1=C(C)S/C(=C\N(C)C)C1=O`, the growth inhibition is -1.29%.

Turning to `Cc1ccc(-n2nnc3c(=O)n(CC(=O)NCc4ccco4)cnc32)cc1`, the growth inhibition was 2.02%.

In the case of `O=C(Cn1c(=O)sc2ccccc21)N1CCOCC1`, the growth inhibition was -4.46%.

Regarding `CCOCCOC(=O)C1=C(C)NC2=C(C(=O)CC(c3cccs3)C2)C1c1ccsc1` (configuration not stated), the growth inhibition is 2.17%.

Regarding `CC1CC(C)CN(CCCNC(=O)Cn2ncc3c(=O)oc4ccccc4c32)C1` (configuration not stated), the growth inhibition was 0.08%.

As for `CCC(C#CCN1CCCCC1)(CC)OCCC#N`, the growth inhibition was -9.71%.
